# UBC9 SUMO inh – SUMOylation inhibition; HTRF SUMOylation assay, SAE1/SAE2 + UBC9, in vitro; inhibition, % at 35 µM; hit rate 0.36% among 290,000; AID 2006; in the data active = inhibition above about 50%, passing the limit was not always enough
# Target sequence (P63279 whole entry, looked up): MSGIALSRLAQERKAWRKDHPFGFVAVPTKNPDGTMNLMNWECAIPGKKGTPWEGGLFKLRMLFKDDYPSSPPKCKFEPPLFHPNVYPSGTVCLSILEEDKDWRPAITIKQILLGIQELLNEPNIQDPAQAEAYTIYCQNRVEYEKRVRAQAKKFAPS
# TDP2 absorb – TDP2 (human) inhibition, absorbance primary screen; recombinant TDP2, T5PNP hydrolysis, p-nitrophenol absorbance 415 nm; inhibition, % at 12.8 µM; hit rate 0.34% among 370,000; AID 720702;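 active = inhibition above the mean of all tested compounds plus 3 SD, set per campaign, cut at about 25% in these data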;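 note: 0% = DMSO with enzyme and 100% = buffer with substrate but no TDP2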
#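 Incubation: 2 h at 37 °C; Test system: recombinant human TDP2; Quantity: enzyme 120 nM; Read-out basis: percent inhibition; Medium: 50 mM Tris-HCl pH 7.5 with Mg2+, KCl, DTT, BSA; Repeats: single replicate; Compound: 12.8 µM single point, 1% DMSO; Signal: epi absorbance; Reagent: 5 mM T5PNP chromogenic substrate; Benchmarks: no-enzyme high, DMSO-plus-enzyme low.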
# NSD2 inh – inhibitors of human histone methyltransferase NSD2; O96028; AID 743445; NSD2 peptide methylation, AlphaScreen, 120 min; hit rate 0.54% among 310,000; inhibition, % at 12.5 µM; in the data active = inhibition above about 50%
# CTSL1 counter – blocks F. hepatica cathepsin L1 in PFM18AAP counter-screen | AID 1906 | hit rate 0.49% among 300,000 | recombinant F. hepatica cathepsin L1, Z-Leu-Arg-MCA fluorescence | inhibition, % at 5.96 µM;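 active = inhibition above the mean of all tested compounds plus 3 SD, set per screening campaign, cut at about 17% in these data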;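 note: 0% = plate median of test compound wells and 100% = 1 µM Z-Phe-Ala-diazomethylketone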
# TDP2 inh conf – confirmation of human TDP2 inhibitors; shares compounds with TDP2 absorb; recombinant human TDP2, absorbance read-out; inhibition, % at 12.8 µM; hit rate 22% among 1,100; in the data active = inhibition above about 25%;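 note: 0% = vehicle with enzyme and 100% = no enzyme buffer only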
# AlphaScreen art – counter-screen for NSD2 inhibitors: AlphaScreen artifacts; shares compounds with NSD2 inh; AlphaScreen artifact counterscreen, preloaded methylated H4 peptide; AC35, µM (highest dose often 10 µM), for inactives: top-dose activity change, negative = signal loss; hit rate 9.4% among 1,500; AID 1053174; call rule not given here
# Starred values were filed as active, the others as inactive; nt = not tested or not shown. A selection: hits, their analogues and other compounds. The true share with any hit is near 1.2%.
SMILES,UBC9 SUMO inh,TDP2 absorb,NSD2 inh,CTSL1 counter,TDP2 inh conf,AlphaScreen art
OCCC1CN(Cc2nc(-c3ccccc3)cs2)CCN1C1CCCC1 (configuration not stated),-11,-12,1,4,nt,nt
CC1(C)C=C2C(=NN(c3ccccc3)C(N)=C2C#N)CO1,7,47*,100*,109*,53*,-9%
CC(=O)NC(c1ccccc1)c1nc(-c2cccs2)cs1 (configuration not stated),nt,4,-1,nt,nt,nt
Cc1cccc(-n2c3nc(=O)[nH]c(=O)c-3cc3cc([N+](=O)[O-])ccc32)c1,4,54*,58*,7,47*,-6%
Cc1[nH][nH]c(=O)c1C(c1ccc(-c2ccc(Cl)c(C(=O)O)c2)o1)c1c(C)[nH][nH]c1=O,96,51*,131*,nt,-5,2%
CCCCN(CCCNC(=O)CN1C(=O)COc2ccc(S(=O)(=O)N3CCC(C)CC3)cc21)Cc1ccccc1,-2,-4,0,2,nt,nt
O=C(O)CSc1cc(NS(=O)(=O)c2ccc(Br)cc2)c2ccccc2c1O,76*,70*,107*,-4,56*,-6%
Cc1ccc(C)c(-n2c3nc(=O)[nH]c(=O)c-3cc3cc([N+](=O)[O-])ccc32)c1,28,52*,60*,7,40*,-8%
O=C(CN(C(=O)c1csnn1)c1ccc(Cl)cc1)NC1CCCC1,7,-6,-1,5,nt,nt
COc1ccc(/C=N/NC(=O)c2nnn(-c3nonc3N)c2CN(C)c2ccccc2)cc1,-4,27*,5,1,7,nt
COc1cccc(-c2ccc(C#N)c(=O)[nH]2)c1,10,2,-2,4,nt,nt
COc1ccc(C2C(C(=O)/C=C/c3ccco3)=C(O)C(=O)N2CCN2CCOCC2)cc1OC (configuration not stated),30,4,72*,0,nt,-1%
N/C(=N\OS(=O)(=O)c1ccc2ccccc2c1)c1cccnc1,8,-13,0,2,nt,nt
O=C(O)CSc1nnnn1-c1ccccc1,10,4,-2,-6,nt,nt
CCOC(=O)C1CCN(CC(O)COCc2ccc(Cl)cc2)CC1 (configuration not stated),1,7,-3,-3,nt,nt
Cc1ccc(C(=O)NC2(O)C(=O)c3ccccc3C2=O)cc1C,nt,73*,110*,58*,75*,3%
CCCCn1c(NC(=O)c2ccccc2)c(C#N)c2nc3ccccc3nc21,98*,84*,162*,nt,85*,3%
Nn1cnnc1N/N=C/c1ccc(Cl)c([N+](=O)[O-])c1,18,75*,116*,1,37*,-3%
COc1cc(NC2CCCCC2O)c2nc(-c3ccc(Cl)cc3)ccc2c1 (configuration not stated),31,33*,2,4,-2,nt
COc1ccc(C(C(=O)NC2CCCC2)N(Cc2cccnc2)C(=O)Cc2cccs2)c(OC)c1 (configuration not stated),-10,-11,1,-1,nt,nt
CN(C)c1cc(Cl)c2nonc2c1N,nt,66*,104*,39*,54*,1%
O=C1C=C(O)c2c(O)cc(O)c(O)c2C1=O,nt,-5,nt,2,nt,nt
Cc1c(C(=O)NCc2ccc3c(c2)OCO3)sc(=O)n1Cc1ccc(-c2ccccc2)cc1,nt,0,nt,nt,nt,nt
O=C(NC(c1ccccc1)c1cnccn1)C1CCN(CCOc2ccc(Cl)cc2Cl)CC1 (configuration not stated),nt,1,1,nt,nt,nt
COc1ccc2noc3c2c1C(=O)c1ccccc1-3,nt,38*,108*,5,30*,-6%
SMILES,UBC9 SUMO inh,TDP2 absorb,NSD2 inh,CTSL1 counter,TDP2 inh conf,AlphaScreen art
O=C1C=C(O)c2[nH]c(=O)ccc2C1=O,nt,41*,94*,nt,42*,1%
CC(O)(c1ccc(F)c(F)c1)c1nc(-c2cccc(C#N)c2)cs1 (configuration not stated),nt,5,-13,nt,nt,nt
N#Cc1c(NC(=O)c2ccc(Br)o2)n(-c2ccccc2)c2nc3ccccc3nc12,95*,28*,177*,11,60*,1%
CCCCCCC12C(=Cc3cc(C)ccc31)c1ccccc1C(CC(=O)NCc1ccccc1)N2C(=O)OC (configuration not stated),nt,-3,nt,nt,nt,nt
CC1(C)CC(=O)C2=C(C1)c1c(ccc3ccccc13)NC2c1ccc(OCC(=O)O)cc1 (configuration not stated),37,1,11,-4,nt,nt
CNC(=O)/C(=C\c1ccco1)NC(=O)c1ccco1,23,-6,0,2,nt,nt
CCc1nc2c(OCc3cc(Cl)cc(Cl)c3)cccn2c1N(C)C(=O)c1ccc(OC)cc1,nt,-4,0,nt,nt,nt

# Screens from PubChem.
